ChEMBL document CHEMBL1811848 (Bioorg Med Chem Lett, 2011)

Columns and labels:
Mus musculus [1] = experiment: Antihyperglycemic activity in db/db mouse assessed as reduction in glucose level at 3 mg/kg/day, po administered for 6 days relative to control; assay type: functional; set-up: scale not given: the % may be the effect or the level left
In short: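 Male db/db mice aged 6–8 weeks were dosed orally once daily for 6 days. Plasma glucose was then measured and expressed as % change versus vehicle-treated controls.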

[2] = Tmax in fasting Wistar rat at 30 mg/kg, po; assay type: ADME, organism-based; set-up: dose 30 mg/kg, route oral; details: in vivo
In short: (§1)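 Fasted male Wistar rats received one oral dose of 30 mg/kg. Plasma Cmax, T1/2 and Tmax are reported as mean ± SD of n = 3.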

[3] = Half life in fasting Wistar rat at 30 mg/kg, po; assay type: ADME, organism-based; set-up: dose 30 mg/kg, route oral; details: in vivo; in short: as §1
[4] = AUC (0 to infinity) in fasting Wistar rat at 30 mg/kg, po; assay type: ADME, organism-based; set-up: time infinity, dose 30 mg/kg, route oral; details: plasma
In short: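 Single oral dose of 30 mg/kg to fasted male Wistar rats. Pharmacokinetic parameters reported as mean ± SD, n = 3.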

Mus musculus [5] = experiment: Hypolipidemic activity in Swiss albino mouse assessed as reduction in triglyceride level at 3 mg/kg, po; assay type: functional; set-up: scale not given: the % may be the effect or the level left
Mus musculus [6] = experiment: Hypolipidemic activity in db/db mouse assessed as reduction in triglyceride level at 0.01 mg/kg, po; assay type: functional; set-up: scale not given: the % may be the effect or the level left
Mus musculus [7] = experiment: Hypolipidemic activity in db/db mouse assessed as reduction in triglyceride level at 0.03 mg/kg, po; assay type: functional; set-up: scale not given: the % may be the effect or the level left
Mus musculus [8] = experiment: Antihyperglycemic activity in db/db mouse assessed as reduction in plasma glucose level at 0.003 mg/kg, po; assay type: functional; set-up: scale not given: the % may be the effect or the level left
Mus musculus [9] = experiment: Antihyperglycemic activity in db/db mouse assessed as reduction in plasma glucose level at 0.3 mg/kg, po; assay type: functional; set-up: scale not given: the % may be the effect or the level left
Mus musculus [10] = experiment: Antihyperglycemic activity in db/db mouse assessed as reduction in plasma glucose level at 1 mg/kg, po; assay type: functional; set-up: scale not given: the % may be the effect or the level left
Rattus norvegicus [11] = experiment: Toxicity in male Wistar rat assessed as heart to body weight ratio at 3 mg/kg, po measured after 28 days (reference value: 0.383 +/- 0.012); assay type: organism-based; set-up: dose 3 mg/kg, route oral; details: in vivo, 672 h
Rattus norvegicus [12] = experiment: Toxicity in male Wistar rat assessed as liver to body weight ratio at 3 mg/kg, po measured after 28 days (reference value: 3.257 +/- 0.067); assay type: organism-based; set-up: dose 3 mg/kg, route oral; details: in vivo, 672 h
Rattus norvegicus [13] = experiment: Toxicity in male Wistar rat assessed as spleen to body weight ratio at 3 mg/kg, po measured after 28 days (reference value: 0.215 +/- 0.007); assay type: organism-based; set-up: dose 3 mg/kg, route oral; details: in vivo, 672 h
Rattus norvegicus [14] = experiment: Toxicity in male Wistar rat assessed as spleen to body weight ratio at 30 mg/kg, po measured after 28 days (reference value: 0.215 +/- 0.007); assay type: organism-based; set-up: dose 30 mg/kg, route oral; details: in vivo, 672 h
Rattus norvegicus [15] = experiment: Toxicity in male Wistar rat assessed as adrenal to body weight ratio at 3 mg/kg, po measured after 28 days (reference value: 0.018 +/- 0.001); assay type: organism-based; set-up: dose 3 mg/kg, route oral; details: in vivo, 672 h
Rattus norvegicus [16] = experiment: Toxicity in male Wistar rat assessed as adrenal to body weight ratio at 30 mg/kg, po measured after 28 days (reference value: 0.018 +/- 0.001); assay type: organism-based; set-up: dose 30 mg/kg, route oral; details: in vivo, 672 h
Rattus norvegicus [17] = experiment: Toxicity in male Wistar rat assessed as brain to body weight ratio at 3 mg/kg, po measured after 28 days (reference value: 0.658 +/- 0.015); assay type: organism-based; set-up: dose 3 mg/kg, route oral; details: in vivo, 672 h
Rattus norvegicus [18] = experiment: Toxicity in male Wistar rat assessed as epididymine to body weight ratio at 3 mg/kg, po measured after 28 days (reference value: 0.391 +/- 0.017); assay type: organism-based; set-up: dose 3 mg/kg, route oral; details: in vivo, 672 h
Rattus norvegicus [19] = experiment: Toxicity in male Wistar rat assessed as thymus to body weight ratio at 3 mg/kg, po measured after 28 days (reference value: 0.081+/- 0.013); assay type: organism-based; set-up: dose 3 mg/kg, route oral; details: in vivo, 672 h
Rattus norvegicus [20] = experiment: Toxicity in female Wistar rat assessed as kidney to body weight ratio at 3 mg/kg, po measured after 28 days (reference value: 0.733 +/- 0.007); assay type: organism-based; set-up: dose 3 mg/kg, route oral; details: in vivo, 672 h
Rattus norvegicus [21] = experiment: Toxicity in female Wistar rat assessed as spleen to body weight ratio at 3 mg/kg, po measured after 28 days (reference value: 0.237 +/- 0.012); assay type: organism-based; set-up: dose 3 mg/kg, route oral; details: in vivo, 672 h
Rattus norvegicus [22] = experiment: Toxicity in female Wistar rat assessed as thymus to body weight ratio at 30 mg/kg, po measured after 28 days (reference value: 0.094 +/- 0.01); assay type: organism-based; set-up: dose 30 mg/kg, route oral; details: in vivo, 672 h
Rattus norvegicus [23] = experiment: Toxicity in male Wistar rat assessed as change in body weight at 30 mg/kg, po measured after 28 days relative to control; assay type: organism-based; set-up: dose 30 mg/kg, route oral; details: in vivo, 672 h
Rattus norvegicus [24] = experiment: Toxicity in male Wistar rat assessed as hemoglobin level at 30 mg/kg, po measured after 28 days (reference value: 13.66 +/- 0.23 g/dl); assay type: organism-based; set-up: dose 30 mg/kg, route oral; details: in vivo, 672 h
Rattus norvegicus [25] = experiment: Toxicity in male Wistar rat assessed as glucose level at 30 mg/kg, po measured after 28 days (reference value: 70 +/- 3.49 mg/dl); assay type: organism-based; set-up: dose 30 mg/kg, route oral; details: in vivo, 672 h
Rattus norvegicus [26] = experiment: Toxicity in male Wistar rat assessed as creatinine level at 30 mg/kg, po measured after 28 days (reference value: 0.47 +/- 0.03 mg/dl); assay type: organism-based; set-up: dose 30 mg/kg, route oral; details: in vivo, 672 h
Rattus norvegicus [27] = experiment: Toxicity in male Wistar rat assessed as SGOT level at 3 mg/kg, po measured after 28 days (reference value: 135.14 +/- 6.89 U/L); assay type: organism-based; set-up: dose 3 mg/kg, route oral; details: in vivo, 672 h
Rattus norvegicus [28] = experiment: Toxicity in male Wistar rat assessed as albumin level at 30 mg/kg, po measured after 28 days (reference value: 3.66 +/- 0.10 g.dl); assay type: organism-based; set-up: dose 30 mg/kg, route oral; details: in vivo, 672 h
Rattus norvegicus [29] = experiment: Toxicity in male Wistar rat assessed as urea level at 3 mg/kg, po measured after 28 days (reference value: 30.52 +/- 0.79 mg/dl); assay type: organism-based; set-up: dose 3 mg/kg, route oral; details: in vivo, 672 h
Rattus norvegicus [30] = experiment: Toxicity in male Wistar rat assessed as urea level at 30 mg/kg, po measured after 28 days (reference value: 30.52 +/- 0.79 mg/dl); assay type: organism-based; set-up: dose 30 mg/kg, route oral; details: in vivo, 672 h
Rattus norvegicus [31] = experiment: Toxicity in female Wistar rat assessed as hemoglobin level at 3 mg/kg, po measured after 28 days (reference value: 11.90 +/- 0.19 g/dl); assay type: organism-based; set-up: dose 3 mg/kg, route oral; details: in vivo, 672 h
Rattus norvegicus [32] = experiment: Toxicity in female Wistar rat assessed as hemoglobin level at 30 mg/kg, po measured after 28 days (reference value: 11.90 +/- 0.19 g/dl); assay type: organism-based; set-up: dose 30 mg/kg, route oral; details: in vivo, 672 h
Rattus norvegicus [33] = experiment: Toxicity in female Wistar rat assessed as Glucose level at 3 mg/kg, po measured after 28 days (reference value: 69.94 +/- 2.30 mg/dl); assay type: organism-based; set-up: dose 3 mg/kg, route oral; details: in vivo, 672 h
Rattus norvegicus [34] = experiment: Toxicity in female Wistar rat assessed as creatinine level at 3 mg/kg, po measured after 28 days (reference value: 0.42 +/- 0.04 mg/dl); assay type: organism-based; set-up: dose 3 mg/kg, route oral; details: in vivo, 672 h
Rattus norvegicus [35] = experiment: Toxicity in female Wistar rat assessed as creatinine level at 30 mg/kg, po measured after 28 days (reference value: 0.42 +/- 0.04 mg/dl); assay type: organism-based; set-up: dose 30 mg/kg, route oral; details: in vivo, 672 h
Rattus norvegicus [36] = experiment: Toxicity in female Wistar rat assessed as […] level at 3 mg/kg, po measured after 28 days (reference value: 172.38 +/- 7.18 U/L); assay type: organism-based; set-up: dose 3 mg/kg, route oral; details: in vivo, 672 h
Rattus norvegicus [37] = experiment: Toxicity in female Wistar rat assessed as SGPT level at 3 mg/kg, po measured after 28 days (reference value: 30.44 +/- 1.59 U/L); assay type: organism-based; set-up: dose 3 mg/kg, route oral; details: in vivo, 672 h
Rattus norvegicus [38] = experiment: Toxicity in female Wistar rat assessed as SGPT level at 30 mg/kg, po measured after 28 days (reference value: 30.44 +/- 1.59 U/L); assay type: organism-based; set-up: dose 30 mg/kg, route oral; details: in vivo, 672 h
Rattus norvegicus [39] = experiment: Toxicity in female Wistar rat assessed as albumin level at 3 mg/kg, po measured after 28 days (reference value: 3.92 +/- 0.18 g.dl); assay type: organism-based; set-up: dose 3 mg/kg, route oral; details: in vivo, 672 h

CCO[C@@H](Cc1ccc(OCCc2nc(-c3ccc(C)s3)oc2C)cc1)C(=O)O
Activity (Mus musculus [1]): 72%
Tmax [2]: 0.667 h
half-life [3]: 7.4 h
AUC(0-inf) [4]: 456 µg·h/mL
Activity (Mus musculus [5]): 83.1%
Activity (Mus musculus [6]): 6.6%
Activity (Mus musculus [7]): 25.9%
Activity (Mus musculus [8]): 47.1%
Activity (Mus musculus [9]): 58.2%
Activity (Mus musculus [10]): 59.7%
Ratio (Rattus norvegicus [11]): 0.412
Ratio (Rattus norvegicus [12]): 7.505
Ratio (Rattus norvegicus [13]): 0.223
Ratio (Rattus norvegicus [14]): 0.252
Ratio (Rattus norvegicus [15]): 0.015
Ratio (Rattus norvegicus [16]): 0.018
Ratio (Rattus norvegicus [17]): 0.72
Ratio (Rattus norvegicus [18]): 0.36
Ratio (Rattus norvegicus [19]): 0.089
Ratio (Rattus norvegicus [20]): 0.804
Ratio (Rattus norvegicus [21]): 0.257
Ratio (Rattus norvegicus [22]): 0.066
Activity (Rattus norvegicus [23]): 24.01%
Activity (Rattus norvegicus [24]): 12.46 g/dL
Activity (Rattus norvegicus [25]): 83.28 mg/dL
Activity (Rattus norvegicus [26]): 0.37 mg/dL
Activity (Rattus norvegicus [27]): 193.51 U/L
Activity (Rattus norvegicus [28]): 4.12 g/dL
Activity (Rattus norvegicus [29]): 31.24 mg/dL
Activity (Rattus norvegicus [30]): 34.58 mg/dL
Activity (Rattus norvegicus [31]): 11.84 g/dL
Activity (Rattus norvegicus [32]): 11.83 g/dL
Activity (Rattus norvegicus [33]): 91.88 mg/dL
Activity (Rattus norvegicus [34]): 0.36 mg/dL
Activity (Rattus norvegicus [35]): 0.41 mg/dL
Activity (Rattus norvegicus [36]): 248.13 U/L
Activity (Rattus norvegicus [37]): 22.46 U/L
Activity (Rattus norvegicus [38]): 35.21 U/L
Activity (Rattus norvegicus [39]): 4.03 g/dL
